This note sets out measurements from ChEMBL document CHEMBL1122913, “Novel dopamine receptor agonists and antagonists with preferential action on autoreceptors” (1985).

Calls of active or inactive are those of the source. The rule behind the calls is not given here.

Experiment [1] is filed under the species Rattus norvegicus. Briefly: Locomotor activity after no pretreatment in rat at low-dose region expressed as percent of saline control. It is filed as functional.
Experiment [2] relates to Rattus norvegicus. Description: Effective dose against DOPA accumulation in rat brain limbic region after reserpine pretreatment by subcutaneous administration. The settings on record: sc. It is filed as functional. The method, boiled down: (§1)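 Male Sprague-Dawley rats (200-300 g), reserpine 5 mg/kg ip 18 h, test drug sc 60 min, and NSD 1015 100 mg/kg ip 30 min before death; saline controls. Limbic and striatal DOPA measured by HPLC-electrochemical detection. ED50 is the dose giving half-maximal decrease of DOPA formation, estimated from 4-7 dose levels (n = 3); controls = 100%.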

Experiment [3] relates to Rattus norvegicus. Description: Effective dose against DOPA accumulation in rat brain striatal region after reserpine pretreatment by subcutaneous administration. It is filed as functional. The settings on record: sc. The method, boiled down: as §1
For experiment [4], the species on record is Rattus norvegicus. Description: Locomotor activity after reserpine pretreatment in rat(p<0.001). It is filed as functional. In outline: (§2)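 Rats received reserpine 10 mg/kg ip 6 h and DL-α-methyl-p-tyrosine methyl ester 250 mg/kg ip 1 h before, then test drug sc immediately before the session. Photocell counts accumulated over 30 min, mean ± SEM, n = 4-9; t test vs saline controls. Haloperidol 0.3 mg/kg ip 30 min before test drug used for blockade.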

The species named for experiment [5] is Rattus norvegicus. Briefly: Locomotor activity after no pretreatment in rat at high-dose region expressed as percent of saline control. It is filed as functional.
In experiment [6] the test system is Rattus norvegicus. Description: Effective dose against DOPA accumulation in rat brain limbic region after no pretreatment by subcutaneous administration; No significant effect of 16 mg/kg subcutaneous administration. It is filed as functional, organism-based. More on the design: dose 16 mg/kg.
The species entered for experiment [7] is Rattus norvegicus. Description: Locomotor activity after no pretreatment in rat at high-dose region expressed as percent of saline control; Inactive. It is filed as functional, organism-based.
For experiment [8], the species on record is Rattus norvegicus. Briefly: Locomotor activity after no pretreatment in rat at low-dose region expressed as percent of saline control; Inactive. It is filed as functional, organism-based.
The species entered for experiment [9] is Rattus norvegicus. Description: Locomotor activity after reserpine pretreatment in rat. It is filed as functional. In outline:
as §2

Experiment [10] deals with Rattus norvegicus. Briefly: Effective dose against DOPA accumulation in rat brain striatal region after no pretreatment by subcutaneous administration; No significant effect of 16 mg/kg subcutaneous administration. It is filed as functional, organism-based. On the set-up: dose 16 mg/kg.
Experiment [11] has as its system Rattus norvegicus. Description: Effective dose against DOPA accumulation in rat brain striatal region after no pretreatment by subcutaneous administration. It is filed as functional. The settings on record: sc. In outline:
(§3)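 Untreated male Sprague-Dawley rats (200-300 g) received test drug sc 65 min and NSD 1015 100 mg/kg ip 30 min before death; saline controls. Limbic or striatal DOPA measured by HPLC-electrochemical detection. ED50 is the dose giving half-maximal increase or decrease of DOPA formation, from 4-5 dose levels (n = 3-10); controls = 100%.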

Experiment [12] concerns Rattus norvegicus. Description: Effective dose against DOPA accumulation in rat brain limbic region after reserpine pretreatment by subcutaneous administration; No significant effect of 16 mg/kg subcutaneous administration. On the set-up: dose 16 mg/kg. It is filed as functional, organism-based.
Experiment [13] concerns Rattus norvegicus. Description: Effective dose against DOPA accumulation in rat brain limbic region after no pretreatment by subcutaneous administration. It is filed as functional. The settings on record: sc. In outline: as §3
For experiment [14], the system named is Rattus norvegicus. Briefly: Effective dose against DOPA accumulation in rat brain striatal region after reserpine pretreatment by subcutaneous administration; No significant effect of 16 mg/kg subcutaneous administration. It is filed as functional, organism-based. On the set-up: dose 16 mg/kg.
Experiment [15] is filed under the species Rattus norvegicus. Description: Locomotor activity after reserpine pretreatment in rat; Not Tested. It is filed as functional, organism-based.
Experiment [16] deals with Rattus norvegicus. Description: Effective dose against DOPA accumulation in rat brain limbic region after reserpine pretreatment by subcutaneous administration; No significant effect at 0.5 mg/kg intraperitoneal administration. It is filed as functional, organism-based. More on the design: dose 0.5 mg/kg.
Experiment [17] concerns Rattus norvegicus. Description: Effective dose against DOPA accumulation in rat brain striatal region after reserpine pretreatment by subcutaneous administration; No significant effect at 0.5 mg/kg intraperitoneal administration. It is filed as functional, organism-based. More on the design: dose 0.5 mg/kg.

For the compound `CN1CCc2cccc3c2[C@H]1Cc1ccc(O)c(O)c1-3` [APOMORPHINE], the Control is recorded as 52% in the experiment filed under Rattus norvegicus [1] and 277% in the experiment filed under Rattus norvegicus [5]. The ED50 in the experiment on Rattus norvegicus [2] was 0.06 mg/kg; in the experiment on Rattus norvegicus [3], 0.07 mg/kg. Further, the “Accumulated counts/30” value in the experiment listed under Rattus norvegicus [4] was 361.

`CCCN(CCC)[C@H]1CCc2c(OC)cccc2[C@H]1C.Cl`: the ED50 result in the experiment on Rattus norvegicus [6] and in the experiment with Rattus norvegicus [10] was “inactive” in each case. Besides, the Control result in the experiment filed under Rattus norvegicus [7] and in the experiment filed under Rattus norvegicus [8] was “inactive” each time. In addition, the median effective dose (ED50) with Rattus norvegicus [2] came to 1.7 mg/kg; in the experiment on Rattus norvegicus [3], 1.8 mg/kg. In addition, in the experiment filed under Rattus norvegicus [9], the “Accumulated counts/30 min” value is recorded as 8.

Turning to `CCCN(CCC)[C@@H]1CCc2c(O)cccc2[C@@H]1C.Cl`, the ED50 was determined as 2.8 mg/kg with Rattus norvegicus [11] and 3 mg/kg with Rattus norvegicus [13]. The ED50 result in the experiment with Rattus norvegicus [12] and in the experiment on Rattus norvegicus [14] was “inactive” throughout. For the same compound, the Control in the experiment filed under Rattus norvegicus [1] came to 128%; in the experiment listed under Rattus norvegicus [5], 69%. The “Accumulated counts/30” value in the experiment filed under Rattus norvegicus [9] is listed as 6.

For the compound `CCCN(CCC)[C@H]1CCc2c(O)cccc2[C@H]1C.Cl`, the 50% effective dose (ED50) in the experiment with Rattus norvegicus [11] came to 0.25 mg/kg; in the experiment with Rattus norvegicus [13] it was 0.25 mg/kg; in the experiment on Rattus norvegicus [2], 0.09 mg/kg; in the experiment with Rattus norvegicus [3] it was 0.1 mg/kg. Moreover, the Control in the experiment filed under Rattus norvegicus [1] is 65%; in the experiment filed under Rattus norvegicus [5], 171%. The “Accumulated counts/30 min” value in the experiment listed under Rattus norvegicus [9] turned out to be 79.

Take `O=C(CCCN1CCC(O)(c2ccc(Cl)cc2)CC1)c1ccc(F)cc1` [HALOPERIDOL]: the “Accumulated counts/30 min” value in the experiment listed under Rattus norvegicus [15] is “inactive”. For the same compound, the ED50 in the experiment with Rattus norvegicus [11] and with Rattus norvegicus [13] was 0.07 mg/kg throughout. For the same compound, the Control in the experiment listed under Rattus norvegicus [1] turned out to be 75%; in the experiment filed under Rattus norvegicus [5], 3%. Moreover, the ED50 result in the experiment with Rattus norvegicus [16] and with Rattus norvegicus [17] was “inactive” throughout.

As to `CCCN(CCC)[C@@H]1CCc2c(OC)cccc2[C@@H]1C.Cl`, the ED50 in the experiment on Rattus norvegicus [11] was found to be 3 mg/kg; with Rattus norvegicus [13] it was 4 mg/kg. In addition, the ED50 entry with Rattus norvegicus [12] and in the experiment with Rattus norvegicus [14] was “inactive” in each case. Also, the results for the Control in the experiment listed under Rattus norvegicus [1] and in the experiment listed under Rattus norvegicus [5] were 144% and 49%, respectively. Also, in the experiment listed under Rattus norvegicus [9], the “Accumulated counts/30 min” value is on record as 4.
